Assay results published in paper PMC7452071 (Acta Pharmaceutica Sinica. B, 2019).
Read-outs that look alike come from different tables or passages of the source.

How the values were obtained:
TOP1 = TOP1 (Bos taurus, UniProt F1MN93); test: TOP1-mediated pBR322 DNA relaxation assay; assay type: biochemical; settings: 100 μmol/L
γH2AX in HCT116 cells = test: Western blot for γH2AX; assay type: cell-based, human; settings: 0.5 and 5 μmol/L, 24 h
In short: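 HCT116 seeded at 35 × 10^4 cells/well, treated 24 h with test compound or vehicle. Cells washed in cold PBS, lysed 30 min on ice in RIPA with protease and phosphatase inhibitors, protein quantified by BCA. 30 μg resolved by SDS-PAGE, transferred to PVDF, blocked 2 h in 5% BSA, primary antibody overnight at 4 °C, secondary 1.5 h, infrared imaging.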

[1] = biological target: human recombinant HDAC1 enzyme (Homo sapiens, UniProt Q13547); test: HDACs activity assay, HDAC1; assay type: biochemical
HCT116 (colon cancer) = test: In vitro cell viability assay; assay type: cell-based; settings: Homo sapiens
MCF-7 (breast cancer) = test: In vitro cell viability assay; assay type: cell-based; settings: Homo sapiens, MCF7, 48 h, read-out: IC50 MCF-7
A549 (lung cancer) = test: In vitro cell viability assay; assay type: cell-based; settings: Homo sapiens, A549, 48 h, read-out: IC50 A549
[2] = system: HCT116, MCF-7 and A549 cell lines; test: In vitro cell viability assay; assay type: cell-based; settings: Homo sapiens, read-out: IC50 range against the three tested cell lines
In short: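 Cells were grown in 10% FBS at 37 °C, 5% CO2, seeded in DMEM and held 24 h to 60%–70% confluency. They were then exposed to graded test compound concentrations or vehicle for 48 h. 10% CCK8 was added for 1–4 h at 37 °C and absorbance read at 450. IC50 was computed by the Logit method; three experiments.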

TOP2α = TOP2α (Homo sapiens, UniProt P11388); test: TOP2-mediated pBR322 DNA relaxation assay; assay type: biochemical
[3] = system: hematological cell lines (HL60, K562 and HEL); test: Antiproliferative activity, hematological cell lines together; assay type: cell-based; settings: read-out: IC50 range toward hematological cell lines
[4] = In vitro metabolic stability in mice liver microsomes; assay type: in vitro ADME; settings: female, ICR, mouse, liver microsomes, pH 7.4
HCT116 xenograft = test: In vivo tumor growth inhibition assay against HCT116 xenograft; settings: bid
[5] = HCT-116, 48 h, read-out: IC50 HCT116

TOP2α, sequence (P11388 whole entry): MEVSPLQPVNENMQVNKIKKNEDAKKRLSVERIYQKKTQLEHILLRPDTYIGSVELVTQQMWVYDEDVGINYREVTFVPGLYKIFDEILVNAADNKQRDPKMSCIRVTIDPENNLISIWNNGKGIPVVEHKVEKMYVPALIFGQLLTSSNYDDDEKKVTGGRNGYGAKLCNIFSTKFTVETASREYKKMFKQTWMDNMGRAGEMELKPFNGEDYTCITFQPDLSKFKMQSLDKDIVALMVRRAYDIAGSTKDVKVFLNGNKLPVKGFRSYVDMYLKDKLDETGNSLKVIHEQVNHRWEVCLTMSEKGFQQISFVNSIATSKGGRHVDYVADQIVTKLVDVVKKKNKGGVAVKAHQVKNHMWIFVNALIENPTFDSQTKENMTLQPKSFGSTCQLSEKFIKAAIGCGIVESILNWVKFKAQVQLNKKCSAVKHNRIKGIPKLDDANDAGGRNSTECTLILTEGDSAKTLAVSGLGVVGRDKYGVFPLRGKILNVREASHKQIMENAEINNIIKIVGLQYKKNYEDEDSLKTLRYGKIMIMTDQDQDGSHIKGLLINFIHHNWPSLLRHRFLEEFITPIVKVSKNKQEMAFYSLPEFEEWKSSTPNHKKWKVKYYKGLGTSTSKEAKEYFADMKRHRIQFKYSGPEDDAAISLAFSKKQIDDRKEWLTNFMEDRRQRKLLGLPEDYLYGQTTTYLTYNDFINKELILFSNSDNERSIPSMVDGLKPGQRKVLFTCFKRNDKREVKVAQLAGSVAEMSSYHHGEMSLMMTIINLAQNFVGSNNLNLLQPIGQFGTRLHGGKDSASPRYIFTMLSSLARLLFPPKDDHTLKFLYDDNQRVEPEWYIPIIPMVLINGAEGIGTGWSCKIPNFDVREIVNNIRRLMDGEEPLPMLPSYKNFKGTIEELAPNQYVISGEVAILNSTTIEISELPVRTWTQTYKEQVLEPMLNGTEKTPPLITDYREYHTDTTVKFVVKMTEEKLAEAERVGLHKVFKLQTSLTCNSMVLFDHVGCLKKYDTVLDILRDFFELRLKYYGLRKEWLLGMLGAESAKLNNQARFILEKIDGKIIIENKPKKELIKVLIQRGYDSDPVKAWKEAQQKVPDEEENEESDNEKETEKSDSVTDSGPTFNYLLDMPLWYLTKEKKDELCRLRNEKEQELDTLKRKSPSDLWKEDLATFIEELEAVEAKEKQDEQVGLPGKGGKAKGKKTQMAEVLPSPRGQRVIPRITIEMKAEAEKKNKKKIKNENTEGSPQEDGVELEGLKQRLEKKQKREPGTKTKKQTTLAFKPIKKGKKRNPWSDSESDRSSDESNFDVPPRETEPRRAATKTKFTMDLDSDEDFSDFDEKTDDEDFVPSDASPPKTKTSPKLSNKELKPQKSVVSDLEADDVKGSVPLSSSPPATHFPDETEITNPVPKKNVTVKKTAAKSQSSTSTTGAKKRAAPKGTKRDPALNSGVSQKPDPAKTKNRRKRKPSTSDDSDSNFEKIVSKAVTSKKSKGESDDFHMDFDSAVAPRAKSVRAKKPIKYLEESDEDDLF
human recombinant HDAC1 enzyme, sequence (Q13547 whole entry): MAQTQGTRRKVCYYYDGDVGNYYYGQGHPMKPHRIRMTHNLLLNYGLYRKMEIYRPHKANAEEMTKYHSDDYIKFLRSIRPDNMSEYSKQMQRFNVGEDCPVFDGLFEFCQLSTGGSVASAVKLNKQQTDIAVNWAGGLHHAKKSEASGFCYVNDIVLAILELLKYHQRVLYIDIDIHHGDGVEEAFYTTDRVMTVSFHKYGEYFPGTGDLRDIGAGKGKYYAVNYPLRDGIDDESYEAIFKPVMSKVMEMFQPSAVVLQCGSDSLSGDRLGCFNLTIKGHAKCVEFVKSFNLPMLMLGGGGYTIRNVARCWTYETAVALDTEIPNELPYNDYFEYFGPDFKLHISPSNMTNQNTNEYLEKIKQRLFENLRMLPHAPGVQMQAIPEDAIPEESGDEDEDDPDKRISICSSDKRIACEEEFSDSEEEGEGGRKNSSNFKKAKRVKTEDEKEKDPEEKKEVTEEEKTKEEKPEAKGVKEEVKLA
TOP1, sequence (F1MN93 1-767): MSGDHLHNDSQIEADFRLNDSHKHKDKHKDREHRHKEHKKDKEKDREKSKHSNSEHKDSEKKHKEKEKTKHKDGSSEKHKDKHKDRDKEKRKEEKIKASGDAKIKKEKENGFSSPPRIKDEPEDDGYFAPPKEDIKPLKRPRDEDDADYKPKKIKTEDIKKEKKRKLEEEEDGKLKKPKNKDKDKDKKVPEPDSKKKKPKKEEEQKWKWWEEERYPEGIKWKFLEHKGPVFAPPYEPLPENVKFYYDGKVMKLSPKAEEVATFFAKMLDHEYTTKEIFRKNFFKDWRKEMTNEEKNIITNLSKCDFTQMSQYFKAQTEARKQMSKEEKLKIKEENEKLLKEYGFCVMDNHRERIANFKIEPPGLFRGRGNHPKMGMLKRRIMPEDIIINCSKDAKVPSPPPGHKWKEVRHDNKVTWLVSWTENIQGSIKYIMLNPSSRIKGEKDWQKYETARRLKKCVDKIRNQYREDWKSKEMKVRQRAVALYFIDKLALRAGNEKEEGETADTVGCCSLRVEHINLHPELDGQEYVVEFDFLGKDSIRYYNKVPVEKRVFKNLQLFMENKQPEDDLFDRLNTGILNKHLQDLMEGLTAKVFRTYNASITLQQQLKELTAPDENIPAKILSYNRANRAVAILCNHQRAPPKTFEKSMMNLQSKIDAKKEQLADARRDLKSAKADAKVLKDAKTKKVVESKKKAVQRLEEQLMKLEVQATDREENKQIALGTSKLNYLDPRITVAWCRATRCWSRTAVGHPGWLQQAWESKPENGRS

Compound	IC50 [1]	IC50 (HCT116 (colon cancer); [5])	IC50 (MCF-7 (breast cancer))	IC50 (A549 (lung cancer))	TOP2 inhibitory activity (relaxation assay) (TOP2α; 100 μmol/L)	also measured
CC[C@@]1(O)C(=O)OCc2c1cc1n(c2=O)Cc2cc3ccccc3nc2-1 [CPT, Camptothecin]	–	–	–	–	–	TOP1 relaxation activity (supercoiled DNA band) (TOP1): obviously supercoiled DNA accumulation
O=C(CCCCCCC(=O)Nc1ccccc1)NO [Compound 1, vorinostat]	–	–	–	–	–	Expression of γH2AX (γH2AX in HCT116 cells): no increase
CN1c2ccccc2C(=O)N2[C@H](C(=O)Nc3cccc(/C=C/C(=O)NO)c3)Cc3c([nH]c4ccccc34)[C@@H]12 [Compound 25b, (7S,13bS)-N-(3-((E)-3-(Hydroxyamino)-3-oxoprop-1-en-1-yl)phenyl)-14-methyl-5-oxo-5,7,8,13,13b,14-hexahydroindolo[2′,3′:3,4]pyrido[2,1-b]quinazoline-7-carboxamide]	31 ± 2.3 nM	520 ± 360 nM	2200 ± 180 nM	15000 ± 1400 nM	remarkable TOP2 inhibitory activities	TOP2 inhibitory activity (relaxation assay) (TOP2α; 50 μmol/L): remarkable TOP2 inhibitory activities
CN1c2ccc(F)cc2C(=O)N2[C@H](C(=O)Nc3ccc(C(=O)Nc4ccccc4N)cc3)Cc3c([nH]c4ccccc34)[C@@H]12 [Compound 30b, (7S,13bS)-N-(4-((2-Aminophenyl)carbamoyl)phenyl)-3-fluoro-14-methyl-5-oxo-5,7,8,13,13b,14-hexahydroindolo[2′,3′:3,4]pyrido[2,1-b]quinazoline-7-carboxamide]	180 ± 20 nM	2400 ± 220 nM	> 50000 nM	7900 ± 680 nM	–	IC50 (HCT116 (colon cancer); HCT-116, read-out: IC50 HCT116): 3600 nM
CN1c2ccccc2C(=O)N2[C@H](C(=O)Nc3ccc(C(=O)NO)cc3)Cc3c([nH]c4ccccc34)[C@@H]12 [Compound 32, (7S,13bS)-N-(4-(Hydroxycarbamoyl)phenyl)-14-methyl-5-oxo-5,7,8,13,13b,14-hexahydroindolo[2′,3':3,4]pyrido[2,1-b]quinazoline-7-carboxamide]	260 ± 24 nM	2200 ± 180 nM	13000 ± 1400 nM	11000 ± 1200 nM	remarkable TOP2 inhibitory activities	TOP2 inhibitory activity (relaxation assay) (TOP2α; 50 μmol/L): remarkable TOP2 inhibitory activities
CN1c2ccccc2C(=O)N2[C@@H](C(=O)Nc3ccc(/C=C/C(=O)NO)cc3)Cc3c([nH]c4ccccc34)[C@H]12 [ent-25a, (7R,13bR)-N-(4-((E)-3-(Hydroxyamino)-3-oxoprop-1-en-1-yl)phenyl)-14-methyl-5-oxo-5,7,8,13,13b,14-hexahydroindolo[2′,3′:3,4]pyrido[2,1-b]quinazoline-7-carboxamide]	18 ± 1.6 nM	530 ± 450 nM	1600 ± 140 nM	2800 ± 220 nM	–	–
CN1c2ccccc2C(=O)N2[C@@H](C(=O)Nc3cccc(/C=C/C(=O)NO)c3)Cc3c([nH]c4ccccc34)[C@H]12 [ent-25b, (7R,13bR)-N-(3-((E)-3-(Hydroxyamino)-3-oxoprop-1-en-1-yl)phenyl)-14-methyl-5-oxo-5,7,8,13,13b,14-hexahydroindolo[2′,3′:3,4]pyrido[2,1-b]quinazoline-7-carboxamide]	10 ± 0.6 nM	3100 ± 280 nM	12000 ± 1500 nM	20000 ± 2400 nM	–	–
Evodiamine [Compound 6, reference compound]	–	–	–	–	–	Expression of γH2AX (γH2AX in HCT116 cells): no increase; Tumor growth inhibition (TGI) (HCT116 xenograft; 150 mg/kg, p.o., 21 days (dose of the combination not given)): 45.53%

Further lines, with some results ahead:

IC50 [1]	IC50 (HCT116 (colon cancer); [5])	IC50 (MCF-7 (breast cancer))	IC50 (A549 (lung cancer))	TOP2 inhibitory activity (relaxation assay) (TOP2α; 100 μmol/L)	Compound	also measured
27 ± 2.3 nM	7200 ± 520 nM	15000 ± 2500 nM	27000 ± 2100 nM	inactive	CN1c2ccccc2C(=O)N2[C@H](C(=O)NCCCCCCC(=O)NO)Cc3c([nH]c4ccccc34)[C@@H]12 [Compound 20a, (7S,13bS)-N-(7-(Hydroxyamino)-7-oxoheptyl)-14-methyl-5-oxo-5,7,8,13,13b,14-hexahydroindolo[2′,3′:3,4]pyrido[2,1-b]quinazoline-7-carboxamide]	IC50 [2]: 7200 to 27000 nM
53 ± 4.5 nM	11000 ± 1300 nM	> 50000 nM	> 50000 nM	inactive	CN1c2ccccc2C(=O)N2[C@H](C(=O)NCCCCCC(=O)NO)Cc3c([nH]c4ccccc34)[C@@H]12 [Compound 20b, (7S,13bS)-N-(6-(Hydroxyamino)-6-oxohexyl)-14-methyl-5-oxo-5,7,8,13,13b,14-hexahydroindolo[2′,3′:3,4]pyrido[2,1-b]quinazoline-7-carboxamide]	–
89 ± 6.2 nM	630 ± 520 nM	3000 ± 250 nM	10000 ± 1200 nM	remarkable TOP2 inhibitory activities	CN1c2ccccc2C(=O)N2[C@H](C(=O)Nc3ccc(/C=C/C(=O)NO)cc3)Cc3c([nH]c4ccccc34)[C@@H]12 [Compound 25a, (7S,13bS)-N-(4-((E)-3-(Hydroxyamino)-3-oxoprop-1-en-1-yl)phenyl)-14-methyl-5-oxo-5,7,8,13,13b,14-hexahydroindolo[2′,3′:3,4]pyrido[2,1-b]quinazoline-7-carboxamide]	TOP2 inhibitory activity (relaxation assay) (TOP2α; 50 μmol/L): remarkable TOP2 inhibitory activities; IC50 [3]: 340 to 1000 nM; half-life at 1 μmol/L [4]: 9.86 min; Tumor growth inhibition (TGI) (HCT116 xenograft; 20 mg/kg, i.p., 14 consecutive days): 2.2%
22 ± 2.1 nM	2900 ± 2000 nM	17000 ± 1800 nM	5400 ± 480 nM	–	CN1c2ccccc2C(=O)N2[C@@H](C(=O)Nc3ccc(C(=O)Nc4ccccc4N)cc3)Cc3c([nH]c4ccccc34)[C@H]12 [ent-30a, (7R,13bR)-N-(4-((2-Aminophenyl)carbamoyl)phenyl)-14-methyl-5-oxo-5,7,8,13,13b,14-hexahydroindolo[2′,3′:3,4]pyrido[2,1-b]quinazoline-7-carboxamide]	–
10 ± 0.8 nM	1600 ± 130 nM	5300 ± 500 nM	12000 ± 1500 nM	–	CN1c2ccccc2C(=O)N2[C@@H](C(=O)Nc3ccc(C(=O)NO)cc3)Cc3c([nH]c4ccccc34)[C@H]12 [ent-32, (7R,13bR)-N-(4-(Hydroxycarbamoyl)phenyl)-14-methyl-5-oxo-5,7,8,13,13b,14-hexahydroindolo[2′,3′:3,4]pyrido[2,1-b]quinazoline-7-carboxamide]	–
